Measured values as given in ChEMBL document CHEMBL3045051 (Med Chem Res, 2011).
Active and inactive are the calls of the source. The calls are words filed in the database; no cut-off is given here.

What was measured:
Feline coronavirus = assay: Antiviral activity against Feline coronavirus infected feline kidney crandell cells assessed as inhibition of virus-induced cytopathicity; assay type: functional, organism-based
Summary of the method: (§1)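 Confluent monolayers (feline kidney Crandell, Vero, HEL or HeLa, as named for each virus) were infected with 100 CCID50 of virus and allowed to adsorb for 1 h. Unbound virus was then removed, and cultures were incubated with test compound in serial dilutions (200, 40, 8 … µM). Cytopathicity was scored once untreated infected controls reached complete cytopathic effect.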

[1] = target: T1, Seed linoleate 13S-lipoxygenase-1 (Glycine max) (UniProt P08170); assay: Inhibition of Glycine max (soybean) lipoxygenase using sodium linoleate as substrate at 1 X 10^-4
T1 sequence (whole entry): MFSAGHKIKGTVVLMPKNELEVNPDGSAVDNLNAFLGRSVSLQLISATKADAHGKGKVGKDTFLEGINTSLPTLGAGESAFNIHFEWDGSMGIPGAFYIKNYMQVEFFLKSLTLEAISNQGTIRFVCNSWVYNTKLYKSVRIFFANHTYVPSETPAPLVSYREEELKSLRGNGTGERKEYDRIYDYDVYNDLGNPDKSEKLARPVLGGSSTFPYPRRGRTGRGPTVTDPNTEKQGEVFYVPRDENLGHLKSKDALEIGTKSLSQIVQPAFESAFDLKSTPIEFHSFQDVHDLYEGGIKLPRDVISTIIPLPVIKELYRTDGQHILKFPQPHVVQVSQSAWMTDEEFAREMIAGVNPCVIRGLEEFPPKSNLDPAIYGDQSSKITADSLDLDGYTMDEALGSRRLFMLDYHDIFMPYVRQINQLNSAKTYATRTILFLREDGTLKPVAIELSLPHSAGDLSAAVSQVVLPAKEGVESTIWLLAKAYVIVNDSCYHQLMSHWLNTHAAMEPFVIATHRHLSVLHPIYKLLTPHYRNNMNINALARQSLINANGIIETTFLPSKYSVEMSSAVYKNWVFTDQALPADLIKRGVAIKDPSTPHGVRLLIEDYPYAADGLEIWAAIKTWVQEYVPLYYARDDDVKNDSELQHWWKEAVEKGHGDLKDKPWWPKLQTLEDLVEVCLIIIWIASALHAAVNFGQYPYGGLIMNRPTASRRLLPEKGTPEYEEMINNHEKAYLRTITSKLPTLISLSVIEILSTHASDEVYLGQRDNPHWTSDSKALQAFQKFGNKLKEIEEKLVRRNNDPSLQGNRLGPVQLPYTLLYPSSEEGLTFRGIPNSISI

[2] = test system: Respiratory syncytial virus; assay: Antiviral activity against Respiratory syncytial virus infected human HeLa cells assessed as inhibition of virus-induced cytopathicity; assay type: functional, organism-based; summary of the method: as §1
Sindbis virus = assay: Antiviral activity against Sindbis virus infected Hela cells assessed as inhibition of virus-induced cytopathicity; assay type: functional, organism-based
[3] = Antioxidant activity assessed as inhibition of AAPH-induced lipid peroxidation at 1 X 10^-4 M; assay type: functional
Human alphaherpesvirus 2 = assay: Antiviral activity against Human herpesvirus 2 strain G infected human HEL cells assessed as inhibition of virus-induced cytopathicity; assay type: functional, organism-based; summary of the method: as §1
Influenza A virus = assay: Antiviral activity against Unidentified Influenza A virus (H1N2) infected MDCK cells assessed as inhibition of virus-induced cytopathicity; assay type: functional, organism-based
[4] = test system: Radical scavenging activity; assay: Antioxidant activity assessed as DPPH radical scavenging activity at 5 X 10^-5 M after 20 min; assay type: functional
Summary of the method: (§2)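 Test compound was mixed with DPPH (0.05 and 0.1 mM) in ethanol. Absorbance at 517 nm was read after 20 and 60 min and compared with the NDGA standard, with ethanol as control. Each experiment was run at least in triplicate, and the SD of absorbance was <10% of the mean.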

[5] = test system: Vesicular stomatitis virus; assay: Antiviral activity against Vesicular stomatitis virus infected Hela cells assessed as inhibition of virus-induced cytopathicity; assay type: functional, organism-based
Coxsackievirus B4 [6] = assay: Antiviral activity against Human coxsackievirus B4 infected VERO cells assessed as inhibition of virus-induced cytopathicity; assay type: functional, organism-based; summary of the method: as §1
[7] = test system: Mammalian orthoreovirus 1; assay: Antiviral activity against Mammalian orthoreovirus 1 infected VERO cells assessed as inhibition of virus-induced cytopathicity; assay type: functional, organism-based; summary of the method: as §1
Vaccinia virus = assay: Antiviral activity against Vaccinia virus infected human HEL cells assessed as inhibition of virus-induced cytopathicity; assay type: functional, organism-based; settings: Orthopoxvirus vaccinia
[8] = test system: Vesicular stomatitis virus; assay: Antiviral activity against Vesicular stomatitis virus infected HEL cells assessed as inhibition of virus-induced cytopathicity; assay type: functional, organism-based
[9] = test system: Radical scavenging activity; assay: Antioxidant activity assessed as DPPH radical scavenging activity at 1 X 10^-4 M after 20 min; assay type: functional; summary of the method: as §2
[10] = test system: Radical scavenging activity; assay: Antioxidant activity assessed as DPPH radical scavenging activity at 1 X 10^-4 M after 60 min; assay type: functional; summary of the method: as §2
Human alphaherpesvirus 1 = assay: Antiviral activity against […] 1 KOS infected in human HEL cells assessed as inhibition of virus-induced cytopathicity; assay type: functional, organism-based; summary of the method: as §1
Coxsackievirus B4 [11] = assay: Antiviral activity against Human coxsackievirus B4 infected human HeLa cells assessed as inhibition of virus-induced cytopathicity; assay type: functional, organism-based; summary of the method: as §1
[12] = test system: Radical scavenging activity; assay: Antioxidant activity assessed as DPPH radical scavenging activity at 5 X 10^-5 M after 60 min; assay type: functional; summary of the method: as §2
Human respirovirus 3 = assay: Antiviral activity against Human parainfluenza virus 3 infected Vero cells assessed as inhibition of virus-induced cytopathicity; assay type: functional, organism-based; summary of the method: as §1
Punta Toro virus = assay: Antiviral activity against Punta Toro virus infected Hela cells assessed as inhibition of virus-induced cytopathicity; assay type: functional, organism-based
[13] = target: T2, Seed linoleate 13S-lipoxygenase-1 (Glycine max, UniProt P08170); assay: Inhibition of Glycine max (soybean) lipoxygenase using sodium linoleate as substrate
T2 sequence (P08170 whole entry): T1 sequence (whole entry)

[14] = Antioxidant activity assessed as inhibition of AAPH-induced lipid peroxidation at 1 X 10^-5 M; assay type: functional

| SMILES | Activity (Feline coronavirus) | inhibition [1] [%] | Activity [2] | Activity (Sindbis virus) | inhibition [3] [%] | Activity (Human alphaherpesvirus 2) | Activity (Influenza A virus) | Activity (Influenza A virus; H1N1) | inhibition [4] [%] | Activity (Coxsackievirus B4 [6]) | Activity [7] | Activity (Vaccinia virus) | Activity [8] | inhibition [9] | inhibition [10] [%] | Activity (Human alphaherpesvirus 1) | Activity (Coxsackievirus B4 [11]) | inhibition [12] [%] | Activity (Human respirovirus 3) | IC50 [13] [µM] | also measured |
| --- | --- | --- | --- | --- | --- | --- | --- | --- | --- | --- | --- | --- | --- | --- | --- | --- | --- | --- | --- | --- | --- |
| CC(C(=O)n1nnc2ccccc21)c1cccc(C(OC(=O)n2nnc3ccccc32)c2ccccc2)c1 (configuration not stated) | inactive | 95 | inactive | inactive | 98 | inactive | inactive | inactive | 2.9 | inactive | inactive | inactive | inactive | 2.5% | 5.4 | inactive | inactive | 3.7 | inactive | 21 | Activity [5]: inactive; Activity (Punta Toro virus): inactive; inhibition [14]: 15% |
| CC(C(=O)NCc1ccccc1)c1cccc(C(OC(=O)NCc2ccccc2)c2ccccc2)c1 (configuration not stated) | inactive | 83.8 | inactive | – | 98.4 | inactive | inactive | inactive | 4.2 | inactive | inactive | inactive | inactive | inactive | 2.4 | inactive | inactive | 5.3 | inactive | 32 | EC50 (Sindbis virus): 11 µM; EC50 [5]: 3 µM; EC50 (Punta Toro virus): 11 µM; inhibition [14]: inactive |
| CC(C(=O)O)c1cccc(C(=O)c2ccccc2)c1 (configuration not stated) [KETOPROFEN] | inactive | – | inactive | inactive | – | inactive | inactive | inactive | 6.4 | inactive | inactive | inactive | inactive | 8.1% | 7.2 | inactive | inactive | 3.1 | inactive | 130 | Activity [5]: inactive; Activity (Punta Toro virus): inactive |
| CC(C(=O)NCC1CCCCC1)c1cccc(C(OC(=O)NCC2CCCCC2)c2ccccc2)c1 (configuration not stated) | inactive | 56.6 | inactive | inactive | 99.5 | inactive | inactive | inactive | 1.7 | inactive | inactive | inactive | inactive | 1.6% | 5.2 | inactive | inactive | 3.1 | inactive | 95 | Activity [5]: inactive; Activity (Punta Toro virus): inactive; inhibition [14]: 1.4% |
| CC(C(=O)NC1CCCC1)c1cccc(C(OC(=O)NC2CCCC2)c2ccccc2)c1 (configuration not stated) | inactive | 69.6 | inactive | inactive | 95.2 | inactive | inactive | inactive | 3.2 | inactive | inactive | inactive | inactive | inactive | 2.3 | inactive | inactive | 2.8 | inactive | 86 | Activity [5]: inactive; Activity (Punta Toro virus): inactive; inhibition [14]: inactive |
